Data: ChEMBL document CHEMBL4152184, “NB 06: From a simple lysosomotropic aSMase inhibitor to tools for elucidating the role of lysosomes in signaling apoptosis and LPS-induced inflammation” (Eur J Med Chem, 2018)

Legend:
MONO-MAC-6 [1] = assay: Downregulation of ICAM1 mRNA expression level in human MONO-MAC-6 cells at 5 uM incubated for 30 mins measured after 6 hrs by oligonucleotide array hybridization assay relative to control; type: functional
Procedure, shortened: (§1)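 Total RNA was isolated, transcribed and labeled with DY-647 dye, then co-hybridized with DY-548-labeled cDNA from untreated cells on an inflammation oligonucleotide chip (780 gene probes). Differential expression >1.5 was taken as significant.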

MONO-MAC-6 [2] = assay: Downregulation of IL-6 mRNA expression level in human MONO-MAC-6 cells at 5 uM incubated for 30 mins measured after 1 hr by qRT-PCR method relative to control; type: functional
MONO-MAC-6 [3] = assay: Upregulation of CXCL2 mRNA expression level in human MONO-MAC-6 cells at 5 uM incubated for 30 mins measured after 2 hrs by oligonucleotide array hybridization assay relative to control; type: functional
MONO-MAC-6 [4] = assay: Downregulation of CXCL2 mRNA expression level in human MONO-MAC-6 cells at 5 uM incubated for 30 mins measured after 4 hrs by oligonucleotide array hybridization assay relative to control; type: functional; procedure, shortened: as §1
[5] = target: T1, Acid ceramidase (Homo sapiens) (UniProt Q13510); assay: Inhibition of exogenous C6-ceramid-stimulated acid ceramidase in human PBMC assessed as ratio of C16-ceramide/lipid phosphate level at 10 uM preincubated for 30 mins followed by C6-ceramid stimulation measured after 4 hrs by HPLC method (reference value: 2.19); type: cell-based
T1 sequence (whole entry): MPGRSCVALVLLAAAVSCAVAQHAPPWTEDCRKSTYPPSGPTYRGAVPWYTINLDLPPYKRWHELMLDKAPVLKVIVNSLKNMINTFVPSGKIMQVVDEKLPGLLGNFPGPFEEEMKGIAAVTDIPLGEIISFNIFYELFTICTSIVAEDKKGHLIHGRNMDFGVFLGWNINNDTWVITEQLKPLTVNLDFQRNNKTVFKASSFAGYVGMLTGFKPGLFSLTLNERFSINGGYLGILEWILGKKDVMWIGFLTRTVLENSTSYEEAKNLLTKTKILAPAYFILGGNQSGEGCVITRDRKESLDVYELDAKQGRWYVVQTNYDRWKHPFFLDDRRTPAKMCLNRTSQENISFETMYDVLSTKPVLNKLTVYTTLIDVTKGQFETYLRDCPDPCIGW
Procedure, shortened: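 Human macrophages from primary culture were preincubated 30 min with 10 µM compound. They were then stimulated 4 h with mmLDL (54 µg/mL), TNFalpha (3 ng/mL) or exogenous C6-ceramide (10 µM), or left unstimulated. Individual ceramide species (C16 and C24:1) were quantified in the cell lipid extracts.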

MONO-MAC-6 [6] = assay: Upregulation of TNFalpha mRNA expression level in LPS-stimulated human MONO-MAC-6 cells at 5 uM preincubated for 30 mins followed by LPS stimulation measured after 4 hrs by qRT-PCR method (reference value: 4.32); type: functional
MONO-MAC-6 [7] = assay: Upregulation of CCL4 mRNA expression level in LPS-stimulated human MONO-MAC-6 cells at 5 uM preincubated for 30 mins followed by LPS stimulation measured after 4 hrs by oligonucleotide array hybridization assay (reference value: 18.52); type: functional
MONO-MAC-6 [8] = assay: Upregulation of CCL20 mRNA expression level in LPS-stimulated human MONO-MAC-6 cells at 5 uM preincubated for 30 mins followed by LPS stimulation measured after 1 hr by oligonucleotide array hybridization assay (reference value: 1.07); type: functional
MONO-MAC-6 [9] = assay: Upregulation of HSPA1A mRNA expression level in LPS-stimulated human MONO-MAC-6 cells preincubated for 30 mins followed by LPS stimulation measured after 4 hrs by qRT-PCR analysis relative to control; type: functional
MONO-MAC-6 [10] = assay: Upregulation of CXCL2 mRNA expression level in LPS-stimulated human MONO-MAC-6 cells at 5 uM preincubated for 30 mins followed by LPS stimulation measured after 2 hrs by qRT-PCR method (reference value: 4.77); type: functional
MONO-MAC-6 [11] = assay: Upregulation of PTGS2 mRNA expression level in LPS-stimulated human MONO-MAC-6 cells at 5 uM preincubated for 30 mins followed by LPS stimulation measured after 2 hrs by oligonucleotide array hybridization assay (reference value: 1.97); type: functional
MONO-MAC-6 [12] = assay: Downregulation of TNFalpha mRNA expression level in human MONO-MAC-6 cells at 5 uM incubated for 30 mins measured after 4 hrs by qRT-PCR method relative to control; type: functional
MONO-MAC-6 [13] = assay: Downregulation of CXCL10 mRNA expression level in human MONO-MAC-6 cells at 5 uM incubated for 30 mins measured after 6 hrs by oligonucleotide array hybridization assay relative to control; type: functional; procedure, shortened: as §1
MONO-MAC-6 [14] = assay: Downregulation of CXCL2 mRNA expression level in human MONO-MAC-6 cells at 5 uM incubated for 30 mins measured after 1 hr by qRT-PCR method relative to control; type: functional
MONO-MAC-6 [15] = assay: Upregulation of CCL4 mRNA expression level in LPS-stimulated human MONO-MAC-6 cells at 5 uM preincubated for 30 mins followed by LPS stimulation measured after 1 hr by oligonucleotide array hybridization assay (reference value: 1.14); type: functional
MONO-MAC-6 [16] = assay: Downregulation of PTX3 mRNA expression level in LPS-stimulated human MONO-MAC-6 cells at 5 uM preincubated for 30 mins followed by LPS stimulation measured after 6 hrs by oligonucleotide array hybridization assay (reference value: 3.18); type: functional; procedure, shortened: as §1
MONO-MAC-6 [17] = assay: Downregulation of PTX3 mRNA expression level in human MONO-MAC-6 cells at 5 uM incubated for 30 mins measured after 4 hrs by oligonucleotide array hybridization assay relative to control; type: functional; procedure, shortened: as §1
MONO-MAC-6 [18] = assay: Upregulation of CXCL2 mRNA expression level in LPS-stimulated human MONO-MAC-6 cells at 5 uM preincubated for 30 mins followed by LPS stimulation measured after 4 hrs by oligonucleotide array hybridization assay (reference value: 13.17); type: functional
MONO-MAC-6 [19] = assay: Upregulation of PTX3 mRNA expression level in LPS-stimulated human MONO-MAC-6 cells at 5 uM preincubated for 30 mins followed by LPS stimulation measured after 4 hrs by oligonucleotide array hybridization assay (reference value: 4.65); type: functional
MONO-MAC-6 [20] = assay: Upregulation of PTGS2 mRNA expression level in human MONO-MAC-6 cells at 5 uM incubated for 30 mins measured after 2 hrs by oligonucleotide array hybridization assay relative to control; type: functional
MONO-MAC-6 [21] = assay: Downregulation of IL-6 mRNA expression level in human MONO-MAC-6 cells at 5 uM incubated for 30 mins measured after 4 hrs by qRT-PCR method relative to control; type: functional
MONO-MAC-6 [22] = assay: Upregulation of IL23A mRNA expression level in LPS-stimulated human MONO-MAC-6 cells at 5 uM preincubated for 30 mins followed by LPS stimulation measured after 6 hrs by qRT-PCR method (reference value: 7.18); type: functional
MONO-MAC-6 [23] = assay: Upregulation of CXCL10 mRNA expression level in LPS-stimulated human MONO-MAC-6 cells at 5 uM preincubated for 30 mins followed by LPS stimulation measured after 1 hr by oligonucleotide array hybridization assay (reference value: 1.18); type: functional
MONO-MAC-6 [24] = assay: Upregulation of IL23A mRNA expression level in human MONO-MAC-6 cells at 5 uM incubated for 30 mins measured after 1 hr by qRT-PCR method relative to control; type: functional

COc1ccc(CCN(C)CCCn2c3ccccc3c3ccccc32)cc1
fold change (FC) (MONO-MAC-6 [1]): 1.79 | fold change (FC) (MONO-MAC-6 [2]): 1.04 | fold change (FC) (MONO-MAC-6 [3]): 1.11 | fold change (FC) (MONO-MAC-6 [4]): 2.28 | Ratio [5]: 0.47 | fold change (FC) (MONO-MAC-6 [6]): 1.37 | fold change (FC) (MONO-MAC-6 [7]): 8.04 | fold change (FC) (MONO-MAC-6 [8]): 1.03 | fold change (FC) (MONO-MAC-6 [9]): 2.67 | fold change (FC) (MONO-MAC-6 [10]): 5.03 | fold change (FC) (MONO-MAC-6 [11]): 3.66 | fold change (FC) (MONO-MAC-6 [12]): 2.86 | fold change (FC) (MONO-MAC-6 [13]): 6.7 | fold change (FC) (MONO-MAC-6 [14]): 1.01 | fold change (FC) (MONO-MAC-6 [15]): 1.24 | fold change (FC) (MONO-MAC-6 [16]): 1.05 | fold change (FC) (MONO-MAC-6 [17]): 1.93 | fold change (FC) (MONO-MAC-6 [18]): 5.82 | fold change (FC) (MONO-MAC-6 [19]): 1.91 | fold change (FC) (MONO-MAC-6 [20]): 2.08 | fold change (FC) (MONO-MAC-6 [21]): 2.25 | fold change (FC) (MONO-MAC-6 [22]): 1.1 | fold change (FC) (MONO-MAC-6 [23]): 1.69 | fold change (FC) (MONO-MAC-6 [24]): 1.01
